These results are taken from ChEMBL document CHEMBL6153131, “Rational Design and Optimization of a Potent IDO1 Proteolysis Targeting Chimera (PROTAC)” (J Med Chem, 2025).

Test [1] deals with Indoleamine 2,3-dioxygenase 1 (Homo sapiens) (UniProt P14902). Kind of test: Binding affinity to 6His-tagged recombinant IDO1 (unknown origin) assessed as binary complex formation by measuring half life by Biolayer Interferometry assay.
For test [2], the target named is T1, Protein cereblon/Indoleamine 2,3-dioxygenase 1 (Homo sapiens, UniProt P14902+Q96SW2). As to the kind of experiment: PROTAC activity at CRBN/IDO1 in human U87 cells assessed as induction of IDO1 degradation by measuring remaining activity at 0.03 uM pretreated with IFN-gamma for 24 hrs followed by compound addition and measured after 24 hrs by Western blotting analysis (reference value: 100%). It is filed as cell-based. The method, boiled down:
(§1)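 U87 cells given an extended dose range of PROTAC for 24 h, then Western blot for IDO1. IFNγ-induced IDO1 levels normalised to untreated samples. n = 3 independent experiments; mean ± SEM.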
On the technique in general: In western blotting, separated proteins are transferred to a membrane and probed.
Target sequence in this assay (P14902 whole entry, looked up): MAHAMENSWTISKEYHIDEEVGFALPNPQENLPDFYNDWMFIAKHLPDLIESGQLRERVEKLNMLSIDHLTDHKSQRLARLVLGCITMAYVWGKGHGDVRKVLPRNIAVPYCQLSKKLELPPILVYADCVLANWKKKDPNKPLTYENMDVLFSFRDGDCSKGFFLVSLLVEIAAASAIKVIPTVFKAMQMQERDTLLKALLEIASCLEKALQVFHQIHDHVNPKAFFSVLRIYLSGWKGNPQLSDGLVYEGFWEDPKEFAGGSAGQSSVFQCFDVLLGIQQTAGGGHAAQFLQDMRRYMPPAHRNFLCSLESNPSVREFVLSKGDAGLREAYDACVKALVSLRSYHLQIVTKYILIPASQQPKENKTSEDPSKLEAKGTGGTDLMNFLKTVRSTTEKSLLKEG
Target sequence in this assay (Q96SW2 whole entry, looked up): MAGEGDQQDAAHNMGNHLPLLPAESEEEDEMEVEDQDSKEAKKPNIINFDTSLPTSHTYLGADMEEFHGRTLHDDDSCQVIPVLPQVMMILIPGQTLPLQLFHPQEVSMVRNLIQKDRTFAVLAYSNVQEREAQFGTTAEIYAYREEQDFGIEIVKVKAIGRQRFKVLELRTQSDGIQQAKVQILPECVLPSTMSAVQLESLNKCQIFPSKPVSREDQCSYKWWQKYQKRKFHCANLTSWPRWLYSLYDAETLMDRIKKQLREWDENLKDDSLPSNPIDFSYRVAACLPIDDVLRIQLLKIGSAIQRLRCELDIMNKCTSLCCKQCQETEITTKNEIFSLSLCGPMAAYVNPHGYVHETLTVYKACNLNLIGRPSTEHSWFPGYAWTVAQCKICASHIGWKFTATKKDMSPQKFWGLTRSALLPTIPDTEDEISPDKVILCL

Test [3] has as its target T1, Protein cereblon/Indoleamine 2,3-dioxygenase 1. As to the kind of experiment: PROTAC activity at CRBN/IDO1 in human U87 cells assessed as induction of IDO1 degradation by measuring remaining activity at 0.003 uM incubated for 24 hrs by Western blotting analysis (reference value: 100%). Format: cell-based.
Target sequence in this assay (P14902 whole entry, looked up): as the sequence (P14902 whole entry, looked up) above
Target sequence in this assay (Q96SW2 whole entry, looked up): as the sequence (Q96SW2 whole entry, looked up) above
The target is the same in test [4]. As to the kind of experiment: PROTAC activity at CRBN/IDO1 in human U87 cells assessed as induction of IDO1 degradation by measuring remaining activity at 3 uM pretreated with IFN-gamma for 24 hrs followed by compound addition and measured after 24 hrs by Western blotting analysis (reference value: 100%). Format: cell-based. The method, boiled down: as §1
Target sequence in this assay (P14902 whole entry, looked up): as the sequence (P14902 whole entry, looked up) above
Target sequence in this assay (Q96SW2 whole entry, looked up): as the sequence (Q96SW2 whole entry, looked up) above
Test [5] shares this target. As to the kind of experiment: PROTAC activity at CRBN/N-terminal HiBiT-tagged IDO1 (unknown origin) transfected in human U87 cells assessed as induction of IDO1 degradation by measuring maximum efficacy pretreated with IFN-gamma for 24 hrs followed by compound addition and measured after 24 hrs by Nano-Glo HiBiT assay relative to control. It is filed as cell-based. The method, boiled down: (§2)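 U87 cells carrying HiBiT knocked in by CRISPR/Cas9 at the IDO1 N-terminus, treated for 24 h. Degradation read as loss of luminescence. DC50 fitted from the lowest concentration up to maximal degradation, excluding hook-effect points; triplicate mean ± SD.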
On the technique in general: With HiBiT, luminescence reflects the tagged protein that the partner subunit can reach.
Target sequence in this assay (P14902 whole entry, looked up): as the sequence (P14902 whole entry, looked up) above
Target sequence in this assay (Q96SW2 whole entry, looked up): as the sequence (Q96SW2 whole entry, looked up) above

Test [6] relates to U-87MG ATCC. Kind of test: Inhibition of kynurenine production in human U87 cells […] and measured after 24 hrs by Ehrlich's reagent based analysis. It is filed as functional, cell-based. To be noted: dose 0.001-10 µM. The method, boiled down: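 U87 cells plated, then 24 h later given compound with 50 ng/mL IFN-γ for a total of 24 h. Supernatant kynurenine measured with Ehrlich's reagent; cells without IFN-γ as control; mean ± SEM, Tukey's test.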

Test [7] has as its target T1, Protein cereblon/Indoleamine 2,3-dioxygenase 1. As to the kind of experiment: PROTAC activity at CRBN/IDO1 in human U87 cells assessed as induction of IDO1 degradation by measuring remaining activity at 0.001 uM pretreated with IFN-gamma for 24 hrs followed by compound addition and measured after 24 hrs by Western blotting analysis (reference value: 100%). It is filed as cell-based. The method in brief: as §1
Target sequence in this assay (P14902 whole entry, looked up): as the sequence (P14902 whole entry, looked up) above
Target sequence in this assay (Q96SW2 whole entry, looked up): as the sequence (Q96SW2 whole entry, looked up) above

Test [8] deals with Kelly. Kind of test: Downregulation of EPHX2 protein level in human Kelly cells at 1 uM incubated for 24 hrs by proteomics analysis. Format: functional, cell-based.
Test [9] addresses T1, Protein cereblon/Indoleamine 2,3-dioxygenase 1. As to the kind of experiment: PROTAC activity at CRBN/IDO1 in human U87 cells assessed as induction of IDO1 degradation by measuring remaining activity at 0.1 uM pretreated with IFN-gamma for 24 hrs followed by compound addition and measured after 24 hrs by Western blotting analysis (reference value: 100%). Format: cell-based. The method, boiled down: as §1
Target sequence in this assay (P14902 whole entry, looked up): as the sequence (P14902 whole entry, looked up) above
Target sequence in this assay (Q96SW2 whole entry, looked up): as the sequence (Q96SW2 whole entry, looked up) above

For test [10] the target is unchanged. Kind of test: PROTAC activity at CRBN/IDO1 in human U87 cells assessed as induction of IDO1 degradation by measuring remaining activity at 1 uM pretreated with IFN-gamma for 24 hrs followed by compound addition and measured after 24 hrs by Western blotting analysis (reference value: 100%). It is filed as cell-based. The method, boiled down:
as §1

Test [11] has the same target. Kind of test: PROTAC activity at CRBN/IDO1 in human U87 cells assessed as induction of IDO1 degradation by measuring remaining activity at 0.3 uM pretreated with IFN-gamma for 24 hrs followed by compound addition and measured after 24 hrs by Western blotting analysis (reference value: 100%). Format: cell-based. The method in brief: as §1
Test [12] shares this target. Kind of test: Binding affinity to CRBN/6His-tagged recombinant IDO1 (unknown origin) assessed as ternary complex formation by measuring half life by Biolayer Interferometry assay. Format: protein assay. In general terms: Biolayer interferometry detects binding as a change in optical thickness at a sensor tip.
For test [13], the system named is Kelly. Kind of test: Downregulation of SALL4 protein level in human Kelly cells at 1 uM incubated for 24 hrs by proteomics analysis. It is filed as functional, cell-based.
The subject of test [14] is Kelly. Kind of test: Downregulation of ADO protein level in human Kelly cells at 1 uM incubated for 24 hrs by proteomics analysis. It is filed as functional, cell-based.
Test [15] concerns the target T1, Protein cereblon/Indoleamine 2,3-dioxygenase 1. Kind of test: PROTAC activity at CRBN/IDO1 in human U87 cells assessed as induction of IDO1 degradation by measuring remaining activity at 10 uM pretreated with IFN-gamma for 24 hrs followed by compound addition and measured after 24 hrs by Western blotting analysis (reference value: 100%). It is filed as cell-based. The method in brief: as §1

Test [16] relates to Kelly. As to the kind of experiment: Downregulation of CDK8 protein level in human Kelly cells at 1 uM incubated for 24 hrs by proteomics analysis. It is filed as functional, cell-based.
In test [17] the target is T1, Protein cereblon/Indoleamine 2,3-dioxygenase 1. As to the kind of experiment: PROTAC activity at CRBN/IDO1 in human U87 cells assessed as induction of IDO1 degradation by measuring remaining activity at 0.01 uM pretreated with IFN-gamma for 24 hrs followed by compound addition and measured after 24 hrs by Western blotting analysis (reference value: 100%). It is filed as cell-based. The method, boiled down: as §1

The target is the same in test [18]. As to the kind of experiment: PROTAC activity at CRBN/N-terminal HiBiT-tagged IDO1 (unknown origin) transfected in human U87 cells assessed as induction of IDO1 degradation pretreated with IFN-gamma for 24 hrs followed by compound addition and measured after 24 hrs by Nano-Glo HiBiT assay. Format: cell-based. The method in brief: as §2
Target sequence in this assay (P14902 whole entry): as the sequence (P14902 whole entry, looked up) above
Target sequence in this assay (Q96SW2 whole entry): as the sequence (Q96SW2 whole entry, looked up) above
Test [19] has the same target. As to the kind of experiment: PROTAC activity at CRBN/IDO1 in human U87 cells assessed as induction of IDO1 degradation by measuring maximum efficacy at 300 nM pretreated with IFN-gamma for 24 hrs followed by compound addition and measured after 24 hrs by Western blotting analysis relative to control. It is filed as cell-based. The method in brief:
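IDO1 in U87 cells induced with 50 ng/mL human IFN-γ, then compound given across an extended dose range for 24 h. IDO1 and GAPDH read by Western blot; IDO1 levels normalized to untreated; DC50 from n = 3 independent experiments.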

Test [20] deals with Protein cereblon (Homo sapiens, UniProt Q96SW2). Kind of test: Binding affinity to CRBN (unknown origin) assessed as dissociation constant by Biolayer Interferometry assay.
Test [21] deals with T1, Protein cereblon/Indoleamine 2,3-dioxygenase 1. Kind of test: PROTAC activity at CRBN/IDO1 in human SW1990 cells assessed as induction of IDO1 degradation at 100 nM pretreated with IFN-gamma for 24 hrs followed by compound addition and measured after 24 hrs by Western blotting analysis. Format: cell-based.
The target is the same in test [22]. Kind of test: PROTAC activity at CRBN/IDO1 in human SK-OV-3 cells assessed as induction of IDO1 degradation at 100 nM pretreated with IFN-gamma for 24 hrs followed by compound addition and measured after 24 hrs by Western blotting analysis. It is filed as cell-based.
Test [23] shares this target. Kind of test: PROTAC activity at CRBN/IDO1 in human U87 cells assessed as induction of IDO1 degradation by measuring remaining activity at 25 nM pretreated with IFN-gamma for 24 hrs followed by compound addition and measured after 24 hrs by Western blotting analysis (reference value: 100%). It is filed as cell-based.
Test [24] shares this target. Kind of test: PROTAC activity at CRBN/IDO1 in human U87 cells assessed as induction of IDO1 degradation by measuring remaining activity at 100 nM pretreated with IFN-gamma for 24 hrs followed by compound addition and measured after 24 hrs by Western blotting analysis (reference value: 100%). It is filed as cell-based.
Test [25] has the same target. As to the kind of experiment: PROTAC activity at CRBN/IDO1 in human U87 cells assessed as induction of IDO1 degradation by measuring remaining activity at 50 nM pretreated with IFN-gamma for 24 hrs followed by compound addition and measured after 24 hrs by Western blotting analysis (reference value: 100%). It is filed as cell-based.
Test [26] shares this target. As to the kind of experiment: PROTAC activity at CRBN/IDO1 in human KNS-42 cells assessed as induction of IDO1 degradation at 100 nM pretreated with IFN-gamma for 24 hrs followed by compound addition and measured after 24 hrs by Western blotting analysis. Format: cell-based.
The target is the same in test [27]. As to the kind of experiment: PROTAC activity at CRBN/IDO1 in human PDX-38 cells assessed as induction of IDO1 degradation at 100 nM pretreated with IFN-gamma for 24 hrs followed by compound addition and measured after 24 hrs by Western blotting analysis. Format: cell-based.
The target is the same in test [28]. Kind of test: PROTAC activity at CRBN/IDO1 in human U87 cells overexpressing GFP-fused IDO1 assessed as induction of IDO1 degradation at 100 nM pretreated with IFN-gamma for 24 hrs followed by compound addition and measured after 24 hrs by Western blotting analysis. Format: cell-based.
Test [29] shares this target. As to the kind of experiment: PROTAC activity at CRBN/IDO1 in human MDA-MB-231 cells assessed as induction of IDO1 degradation at 100 nM pretreated with IFN-gamma for 24 hrs followed by compound addition and measured after 24 hrs by Western blotting analysis. Format: cell-based.
Test [30] shares this target. As to the kind of experiment: PROTAC activity at CRBN/IDO1 in human PC-3 cells assessed as induction of IDO1 degradation at 100 nM pretreated with IFN-gamma for 24 hrs followed by compound addition and measured after 24 hrs by Western blotting analysis. Format: cell-based.
Test [31] shares this target. Kind of test: PROTAC activity at CRBN/IDO1 in human PDX-6 cells assessed as induction of IDO1 degradation at 100 nM pretreated with IFN-gamma for 24 hrs followed by compound addition and measured after 24 hrs by Western blotting analysis. Format: cell-based.
For test [32], the system named is U-87MG ATCC. As to the kind of experiment: Inhibition of kynurenine production in human U87 cells at 25 nM pretreated with IFN-gamma for 24 hrs followed by compound addition and measured after 24 hrs by Ehrlich's reagent based analysis. Format: functional, cell-based.

SMILES strings stand for the structures. Active and inactive are the calls of the source. The calls are words filed in the database; no cut-off is given here.

Protein cereblon, sequence (Q96SW2 whole entry): as the sequence (Q96SW2 whole entry, looked up) above
Indoleamine 2,3-dioxygenase 1 (Homo sapiens), sequence (P14902 whole entry, looked up): as the sequence (P14902 whole entry, looked up) above

With `C[C@@H](C(=O)Nc1cccc(OC2CCN(C(=O)CN3CCC(CN4CCN(c5ccc6c(c5)C(=O)N(C5CCC(=O)NC5=O)C6=O)CC4)CC3)CC2)c1)[C@H]1CC[C@@H](c2ccnc3ccc(F)cc32)CC1` (stereo partly specified), the figures for the T1/2 in test [1] and in test [12] were 53 s and 4.27 min, respectively. The Activity in [2] was 71%; in test [3], 88%; in test [4], 57%; in test [7] it was 93%; in [9] it was 47%; in test [10], 37%. For the same compound, the Activity in test [11] stood at 32%; in [15], 93%; in test [17], 84%. Besides, the Emax in test [5] was determined as 67%; in test [19], 68%. Further, the inhibition entry in test [6] is “Dose-dependent-effect”. The outcome in test [8], in test [13], in test [14] and in [16] was Active. Further, the DC50 in [18] came out at 20 nM.

As for `C[C@@H](C(=O)Nc1ccc(OC2CCN(C(=O)CCOCCOCCNc3cccc4c3C(=O)N(C3CCC(=O)NC3=O)C4=O)CC2)cc1)[C@H]1CC[C@@H](c2ccnc3ccc(F)cc32)CC1` (stereo partly specified), in test [20], the Kd came to 290 nM. Besides, the Emax in [5] is 79%. Besides, in test [18], the DC50 turned out to be 430 nM.

With `C[C@@H](C(=O)Nc1cccc(OC2CCN(C(=O)CN3CCC(N4CCN(c5ccc6c(c5)C(=O)N(C5CCC(=O)N(C)C5=O)C6=O)CC4)CC3)CC2)c1)[C@H]1CC[C@@H](c2ccnc3ccc(F)cc32)CC1` (stereo partly specified), the result in test [21], in test [22], in test [26], in test [27], in test [28] and in test [29] was inactive. Moreover, the outcome in test [30] and in test [31] was inactive. The values for the Activity in [23], in test [24] and in test [25] were 99%, 162% and 125%, respectively. Further, the Emax in test [5] was under 10%. In [18], the DC50 is over 10000 nM.

`C[C@@H](C(=O)Nc1ccc(Cl)cc1)[C@H]1CC[C@@H](c2ccnc3ccc(F)cc32)CC1`: the inhibition result in [32] is “Active”.

The term Emax denotes the size of the effect at its maximum, as opposed to the concentration needed. For orientation: DC50 means the concentration giving 50% degradation. For orientation: Kd means the equilibrium constant for the complex coming apart.
